Screening data: PubChem BioAssay, several laboratories
NRP1-CendR mod: modulators of CendR peptide binding to NRP-1, primary screen, biochemical, fluorescence polarization, uHTS. FAM-RPARPAR peptide binding to NRP-1. Neuropilin-1 (Homo sapiens), O14786. inhibition, % at 25 µM. 360,000 compounds, 0.85% hits;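 active means inhibition or corrected inhibition above about 18%, plus a signal ratio from 0.5 to 1.5, limit read from the data, passing the limit was not always enough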
Arrestin-AP2 inh: inhibitors of beta-arrestin/AP2 binding, primary screen, biochemical, GPCR trafficking, flow cytometry | beta-arrestin 1 C-terminal peptide binding to AP2 beta2-adaptin appendage (human) | FITC-arrestin peptide / GST-AP2 beads; AP2 beta2 appendage carries R879A mutation | inhibition, % at 10 µM | 340,000 compounds, 0.31% hits | AID 504490, 2011;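 active means inhibition above a set limit, near 3 SD of compounds lacking own fluorescence, cut at about 54% in these data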
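Material – GST-tagged AP2 beta2-adaptin appendage (R879A) on 4 µm glutathione beads · Probe or stimulus – fluorescein-tagged arrestin peptide at 50 nM final · Timing – 12 min plus 1 h, RT · Detection – bead flow cytometry, FITC channel · Read-out basis – inhibition as reduced fluorescein signal on beads, percent · Medium – PBS plus Tween 20 (0.05%) and BSA (0.1%)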
Lipid droplet: inhibitors of hepatocyte lipid droplet formation, primary screen, imaging, high-throughput imaging, BODIPY stain | AML12 mouse hepatocytes, oleate lipid droplets | inhibition, % at 6.5 µM | 240,000 compounds, 0.4% hits | AID 1656, 2009;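 active means lipid droplet intensity inhibited by at least 50%, with more than 500 cells counted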
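Material – AML12 mouse liver cells · Also added – oleate loading, 100 µM · Compound dosing – 6.5 µM single-point dosing · Times – overnight treatment with compound plus oleate · Measured by – fluorescence imaging, 20x objective, two fields per well · Read-out – percent inhibition of filter-corrected integrated lipid droplet intensity per well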
HTR2A ag: mouse Htr2a agonists via beta-arrestin recruitment, primary screen, cell-based, luminescence; 5-hydroxytryptamine receptor 2A (Mus musculus), P35363; CHO-K1 mHTR2A beta-arrestin complementation; percent of 30 µM serotonin response; activation, % at 7.6 µM; 360,000 compounds, 0.66% hits; AID 624169, 2012;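 active means activation above a run cutoff, the mean activation of all tested compounds plus 3 SD, cut at about 14% in these data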
Target sequence (P35363 whole entry, looked up): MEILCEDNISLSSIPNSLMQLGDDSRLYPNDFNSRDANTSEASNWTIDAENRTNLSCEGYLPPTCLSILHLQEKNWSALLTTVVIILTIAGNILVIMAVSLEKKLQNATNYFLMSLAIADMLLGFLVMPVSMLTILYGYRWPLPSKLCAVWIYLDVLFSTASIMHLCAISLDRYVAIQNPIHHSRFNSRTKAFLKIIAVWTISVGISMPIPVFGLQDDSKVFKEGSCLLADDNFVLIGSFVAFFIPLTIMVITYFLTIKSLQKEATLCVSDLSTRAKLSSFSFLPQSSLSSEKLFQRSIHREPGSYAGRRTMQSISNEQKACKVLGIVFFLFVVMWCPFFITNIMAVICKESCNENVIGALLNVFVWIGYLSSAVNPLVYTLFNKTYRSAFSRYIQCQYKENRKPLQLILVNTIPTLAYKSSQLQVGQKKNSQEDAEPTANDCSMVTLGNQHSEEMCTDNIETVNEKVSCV
M18AAP inhibitor: PfM18AAP inhibitors, malaria aminopeptidase, primary screen, biochemical, QFRET, recombinant enzyme | M18 aspartyl aminopeptidase (Plasmodium falciparum 3D7) | 290,000 compounds, 1.2% hits | inhibition, % at 7.35 µM | AID 1822, 2009 | H-Glu-NHMec fluorogenic cleavage;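 active means inhibition above the campaign mean inhibition over all tested compounds plus 3 SD, cut at about 28% in these data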
sPLA2-III inh: human group III sPLA2 inhibitors, primary screen, biochemical, QFRET, BODIPY PC-A2 liposome substrate | AID 743126, 2013 | 370,000 compounds, 0.56% hits | QFRET BODIPY PC-A2 liposome hydrolysis, fluorescence | inhibition, % at 12.2 µM | Group 3 secretory phospholipase A2 (Homo sapiens), Q9NZ20;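 active means inhibition above mean plus 3 SD of compounds lying within the high and low control bounds, cut at about 19% in these data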
Numbers stand for hits; n = inactive; x = no result shown. Compounds with a hit are over-represented: about 3.3% of the library has one in this group of screens.

SMILES	NRP1-CendR mod	Arrestin-AP2 inh	Lipid droplet	HTR2A ag	M18AAP inhibitor	sPLA2-III inh
C#CCOCCOCCOCCNc1nc(N2CCN(C(=O)[C@H](CCCCN)n3cc([C@@H](N)C(C)CC)nn3)CC2)nc(N2CCN(C(=O)[C@H](CCCCN)n3cc([C@@H](N)CC(C)C)nn3)CC2)n1 (stereo partly drawn)	22	n	n	n	n	n
O=S(=O)(Nc1cccc(-n2cnnn2)c1)c1ccc(Cl)cc1	n	n	n	n	n	n
C=CCn1c(-c2ccccc2)n[nH]c1=S	n	n	n	n	n	n
COc1ccc(-c2c(C(=O)c3ccc(Br)cc3)[nH]c(N)c2C(=O)c2ccccc2)cc1OC	n	x	x	n	x	n
COc1ccc2c(c1)[C@]1(C(=O)N2C)C2=C(CCCC2=O)Oc2cc(C)oc(=O)c21	x	x	x	x	x	n
Fc1cccc(Cn2ccc3ccc(-c4ccc5ccn(Cc6ccccc6)c5c4)cc32)c1	x	x	x	x	x	n
CS(=O)(=O)N(CC(=O)N1CCN(c2cccc(Cl)c2)CC1)C1CCCCC1	19	n	n	n	n	n
Cc1cccc(C(=O)NNC2=C(C(=O)C(F)(F)F)CCC2)c1O	58	n	n	n	n	n
CC(C)NC(=O)C1(C)CCCN1Cc1ccccc1C#N (stereo not drawn)	n	x	x	n	x	n
Cc1ccc(Cl)cc1N1CCN(C(=O)CN(C2CCCCC2)S(C)(=O)=O)CC1	n	n	n	n	n	n
CCOC(=O)c1cc(NC(=O)N(CC)C2CCCCC2)c(C)nc1C	n	n	n	n	n	x
Clc1ccccc1OCc1nn[nH]n1	29.6	n	n	n	n	n
CC1=C(C(=O)N2CCCCCC2)CC(CC(=O)NCCCN(C)C)C(=O)N1Cc1ccc(F)cc1 (stereo not drawn)	n	x	x	n	x	n
O=S(=O)(Nc1ncn[nH]1)c1ccc(Cl)cc1	n	n	n	n	59	n
CC1CCC2C(=O)N(c3cccc(OS(=O)(=O)c4ccccc4)c3)C(=O)C2C1 (stereo not drawn)	n	n	n	n	n	n
COC(=O)c1ccccc1OCCN1CCCCCC1	n	x	n	n	n	n
CC(=O)NS(=O)(=O)c1ccc(N=NN2CCOCC2)cc1	27	n	n	n	n	n
Cn1c(CSc2nc3ccccc3s2)n[nH]c1=S	n	n	n	n	30	n
O=S1(=O)c2ccc(Br)cc2OC[C@H](Cc2ccccc2)N1Cc1cn(Cc2ccc(Cl)cc2)nn1	x	x	x	x	x	n
COc1ccc(C)cc1N(CC(=O)N1CCc2ccccc2C1)S(C)(=O)=O	26.5	n	n	n	n	n
COc1ccccc1Oc1ccc(S(=O)(=O)N2CCCC2)cc1	n	n	n	n	n	x
CCc1noc(C)c1C(=O)N1CCN(CC(=O)OC)CC1	x	x	x	x	x	n
c1cc2c(cc1C1=NNC(=NC3CC3)SC1)OCCO2	n	n	n	n	31	n
O=C(NC1CCCC1)C(C1CC1)n1c(-c2cc3ccccc3[nH]2)nc2ccccc21 (stereo not drawn)	n	x	x	n	x	n
CC1CC(C)CN(CCCSc2ccccc2)C1 (stereo not drawn)	30	n	n	n	n	n
SMILES	NRP1-CendR mod	Arrestin-AP2 inh	Lipid droplet	HTR2A ag	M18AAP inhibitor	sPLA2-III inh
COc1cc(NC(=O)CSc2nc3[nH]ncc3c(=O)n2-c2ccccc2)cc(OC)c1OC	n	x	x	n	x	n
CCOC(=O)/C(N=Nc1c(C)n(C)n(-c2ccccc2)c1=O)=C(/O)c1ccccc1	32	n	n	n	n	n
CCCc1ccc(-c2cc(NC(=O)Cc3c[nH]c4ccccc34)ccc2Nc2cccnc2)cc1	x	x	x	x	x	n
COc1cc(OC)nc(NC(=O)COC(=O)c2cccc(Cl)c2)n1	32	n	n	n	n	n
COc1ccc(C2CC(=O)C=C(NC3CCCC3)C2)cc1 (stereo not drawn)	29	n	n	n	n	n
CSc1nc2ccccc2c(=O)n1C1CCOC(C)(C)C1 (stereo not drawn)	28	n	n	n	n	n
CC(C)C[C@@H](CNC(=O)OC(C)(C)C)NC(=O)c1nc[nH]c1C(=O)N[C@@H](CC(C)C)C(=O)CNC[C@H](CC(C)C)NC(=O)c1nc[nH]c1C(=O)N[C@@H](Cc1c[nH]c2ccccc12)C(=O)OC(C)(C)C	23	n	x	n	x	n
Cc1ccc(-n2nnnc2CNC(=O)C2CC(=O)N(c3ccccc3)C2)cc1C (stereo not drawn)	28	n	n	n	n	n
COc1ccc(OCC(=O)Nc2ccc(C(=O)Nc3ccccc3C(=O)O)cc2)cc1	n	n	n	n	n	n
Cn1c(=O)[nH]c(=O)c2c1nc(N/N=C/C(Br)=C/c1ccccc1)n2CCO	n	n	x	n	30.2	n
O=C(Cn1cnc2cc([N+](=O)[O-])ccc2c1=O)NCCc1ccc(F)cc1	n	n	n	n	n	n
COc1ccccc1N1CCN(C(=O)COc2cccc3ccccc23)CC1	31	n	n	n	n	n
Cc1ccc(NC(=O)CN2C(=O)COc3ccc(C)cc32)nc1	n	n	x	n	n	n
CC(C)[C@H](NC(=O)CC1CCCC1)C(=O)N1CCC[C@H]1C(=O)NCc1ccccc1	x	x	x	x	x	n
CN(C(=O)COC(=O)c1ccccc1SCC(=O)N1CCCC1)C1CCS(=O)(=O)C1 (stereo not drawn)	20.0	n	n	n	n	n
CC(C)(C)OC(=O)N1O[C@H]2CC1[C@@H]1[C@@H]2N=NN1CCc1ccncc1	22.9	n	x	n	x	n
CSc1ccc(CN2CCC(CO)(Cc3ccc(Cl)cc3)CC2)cc1	n	n	n	n	n	n
COC(=O)CC#C[C@H](C)[C@@H](NS(C)(=O)=O)C1CCCCC1	x	x	x	x	x	n
CCOC(=O)N1CCN(C(=O)C[C@@H]2C[C@@]3(C(=O)OC)CCCCC=C3N(CCc3ccc(OC)c(OC)c3)C2=O)CC1	n	x	x	n	x	n
C[C@H](CO)N1C[C@H](C)[C@@H](CN(C)C(=O)Nc2ccc(C(F)(F)F)cc2)Oc2c(NS(=O)(=O)c3ccc(F)cc3)cccc2C1=O	n	n	x	n	x	n
CN(C)C=Nc1ccc(Cn2cnc3nc4ccc(Cl)cc4cc3c2=O)cc1	x	x	x	x	x	n
CCC(=O)c1ccccc1OCCN1CCN(CC)CC1	n	n	n	n	31	n
COc1ccc(-n2nc(C(=O)c3cccs3)cc(-c3nc4ccccc4[nH]3)c2=N)cc1	n	n	n	n	n	n
CCCNC(=O)C1(CC2CC(c3ccccc3)=NO2)CCN(C(=O)c2ccccc2)CC1 (stereo not drawn)	27	n	x	n	x	n
O=C(O)CCSc1nnc(COc2cccc3cccnc23)n1-c1ccccc1	26	n	n	n	n	n
COC(=O)[C@]12CCCCC=C1N(Cc1cccc3ccccc13)C(=O)[C@H](CC(=O)NCCC(C)C)C2	n	x	x	n	x	n
